Source: the EternaBench riboswitch data

Test system: MS2 coat protein
Experiment: apparent Kd, MS2 coat protein; higher = weaker binding; RNA-MaP array; FMN 200 µM where present
Method in brief: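 Stalled E. coli RNA polymerase transcribed the designs on Illumina sequencing-chip clusters. SNAP-549-labelled MS2 coat protein was titrated from 0.7 or 1.5 nM, doubling to 3 µM, without and then with constant ligand, in 100 mM Tris-HCl pH 7.5, 80 mM KCl, 4 mM MgCl2, BSA, DTT, yeast tRNA and Tween-20. Per-cluster binding curves were fitted to green signal normalised to red-channel RNA signal and control-cluster median Fmax. The apparent Kd is the median of the filtered fits.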

[1] = designed as: OFF switch for flavin mononucleotide, no ligand
[2] = ligand present: flavin mononucleotide, designed as: OFF switch for flavin mononucleotide
[3] = designed as: ON switch for flavin mononucleotide, no ligand
[4] = ligand present: flavin mononucleotide, designed as: ON switch for flavin mononucleotide

Sequence | apparent Kd [1] [nM] | apparent Kd [2] [nM] | apparent Kd [3] [nM] | apparent Kd [4] [nM]
GUCAGCUCGUGAGGAUAUACAACACUGCUUCGGCAGUGUAUUAAGAUCACAUGAGGAUCACCCAUGUAGAAGGCACGAGUUGAU | 13.9 | 276 | – | –
AUCAUUCGUGUAGGAUAUGCGUGGCGAAGCUAUGCAGAAGGACAUGAGGAUCACCCAUGUCUUUCUCGAGCUGUAGCUCGAGGA | 21.3 | 92.2 | – | –
CCGGAGACGGGUAGCCUGACAUGAGGAUCACCCAUGUGAUCCUAGGAUAUGGAUCCUAAUUGGAUCCAGAAGGAGGUUGGCUAC | – | – | 1210 | 392
AUAAAACAUGAGGAUCACCCAUGUCAACAAAGUCGAGGAUAUGGGCAAUUAAAAUAAGAACCAGAAGGCGAAUAAU | – | – | 172 | 39.8
ACAUGAUAUGUAGGAUAUCACAACUUGUGUUAUAAAAUUGUAAUUUAGGAUUGAGAAGGACAUUUACAUGAGGAUCACCCAUGU | 17.6 | 13.3 | – | –
GUCGAGUGAGGAUAUUGAAUCGGUGGCAGACCACACGAGCUCGAGAAGGCACAUGAGGAUCACCCAUGUGGGUC | 28.1 | 41.6 | – | –
GAAUUCGCAUGAGGAUAUGCACUCAUUUCAUGUGCAGAAGGUAUUUCAUUAGACAUGAGGAUCACCCAUGUAUUGGUCAUUAAC | – | – | 19.3 | 14.7
GUCCUUAACGAGGAUAUCGGGCGGGUUUUUGUUUGAGAAGGUGUGACAUGAGGAUCACCCAUGUGGCGCGUGGG | 318 | 258 | – | –
CGCUGUCACGCAGGAUAUGCAUUGGAUUACAAUGCAGAAGGGCGAUCACAUGAGGAUCACCCAUGUGUAGACAGUGAAUAAGAG | – | – | 611 | 49.6
GGUUGGCGAGGAUAUACAUGAGGAUCACCCAUGUGGUCCUGAGAUAGAAUAGACCUUUGUAGAAGGCGCGGGUC | 172 | 136 | – | –
AGAUUCAUGGCCCGUUUGGGCUCACAUGAGGAUCACCCAUGUGAGGAUAUGACGUACCUGACUCGUCAGAAGGCGCAUGCGAAA | 7.48 | 15.7 | – | –
UUAUUUAGUGUGAGGAUAUGCUGGUCGAUAGAUCAGCAGAAGGCACAUGAGGAUCACCCAUGUAAUAUAUUAAA | 58.9 | 248 | – | –
CCCAUGUCAGGAUAUCUAAGAGAGGGCCAGCCCUCUCCUCCGGAGAAGGGACAUGAGGAUCACCCAUGUAAAAC | 129 | 25.5 | – | –
GGAUAGGACAGAGGAUAUACGUGCUAGAGAUACUAGCAAAAUUUCCUCACAUGAGGAUCACCCAUGUAGAAGGCUGUCCCAUCG | 15.3 | 327 | – | –
CGUAUGUAAGGAUAUAGCCACAUUACGAAUAAGUAGUGUGGCUAGAAGGUACAUGAGGAUCACCCAUGUAUGGG | 153 | 85.3 | – | –
AAAGAGCGAGGAUAUACGUAUCGGUGCGGCCAGCCGAUGUGACAUGAGGAUCACCCAUGUAGAAGGCGCAGAAA | 26.9 | 35.4 | – | –
UUUUUGUGAGGAUAUCAGUAGUAAAAAAAUAAAAUUACUACUGAGAAGGCACAUGAGGAUCACCCAUGUUCUUU | 18.7 | 58.5 | – | –
GGGCUGUCAGGAUAUAGUUCGAGUUCGGAAAUGAGCUUGAGCUAGAAGGGACAUGAGGAUCACCCAUGUGGCCC | 31.1 | 34.2 | – | –

Sequence | apparent Kd [1] [nM] | apparent Kd [2] [nM] | apparent Kd [3] [nM] | apparent Kd [4] [nM]
GUAGCAUUGAGAGGAUAUCCAUACCGGAAACGGACAUGAGGAUCACCCAUGUGGCGAAAGCCAUGGGAGAAGGCUCUAUGUUAC | – | – | 11.1 | 4.96
AUGGCGUGAGGAUAUGCGCAGGUUAACAUGAGGAUCACCCAUGUGGGCAUUGGUUUUCACGCAGAAGGUACGUUAA | 14.5 | 15.2 | – | –
UUAAUUUGAUGAUAUUAUGACAUUAGAAGGCUGUACAUGUUGAUACAUGAGGAUCACCCAUGUAUAGAGGAUAUAGACAAUUUU | 40.9 | 91.7 | – | –
CUUCGUAUAGAGGAUAUAGGUUACUUCGGUAUCCUAGAAGGCUGUACAUGAGGAUCACCCAUGUACUUCAGAUC | 11.2 | 16.9 | – | –
UAUAAUAUUAUAGGAUAUGGAUACGAUGCGUAUCCAGAAGGGUGAUUAUAAUAUAAUCUAUACAUGAGGAUCACCCAUGUUUAU | – | – | 301 | 121
AAGUCGCGGUCAGGAUAUCAGAAACAAAUUGACUGAGAAGGGAUGGCACAUGAGGAUCACCCAUGUCGUCGUCGCAGUGGGUGA | 116 | 155 | – | –
AAGCUGUGAGGAUAUACAUGAGGAUCACCCAUGUUAAGGAAGUCUUGGUUAAUUUGGAGUAGAAGGCGCUUAUU | 30.9 | 25.5 | – | –
AUCAAUCGUGUAGGAUAUGCGUGGCGAAGCUAUGCAGAAGGACAUGAGGAUCACCCAUGUCUUUCUGUCUGUGUACAGACAGGA | 20.4 | 71.5 | – | –
UGAACUAUGUAGAAGGCCCACAUUAAUAUGUAGGGAGGAUAUACAUGAGGAUCACCCAUGUGAAGAGCAAGAGGGUUUAACAGA | 112 | 143 | – | –
AACAUGUGAGGAUAUGUCACAUGGCUCUUCGGAGCAAGAUGACAGAAGGCACAUGAGGAUCACCCAUGUGCAUC | 13.8 | 22.6 | – | –
GUGUGAUUAAGAGGAUAUAUACAACAUGAGGAUCACCCAUGUACCCGUGUAGUAGAAGGUUUGUUUUUAUAUAAUAUUAUAAUU | – | – | 29.9 | 24.8
AAGUAGAUCCGAGGAUAUACAUAGUGGAAUCGCUACAUGAGGAUCACCCAUGUAGAAGGCGGAUCUACAGGUACUAAAGUACCA | 14 | 112 | – | –
AAACCACAUGAGGAUCACCCAUGUCAUAACCGUAGGGAGAAGAGAAGGGUGAGGGUGUAGCCUGCACAGGAUAUCUAGUGCCUC | – | – | 228 | 174
AGUCGGAGCAGAGGAUAUAUACAUGAGGAUCACCCAUGUAAAGAUCAAAGCAGGAAACUGCAAGUAUAGAAGGCUGCUCCGACA | 108 | 231 | – | –
ACAAAUCCUGACAUGAGGAUCACCCAUGUUAGAUUGUUAUGUCAGGAUAUUAUCUGGCAACCAGAUGAGAAGGGACGAUUUGUG | – | – | 722 | 64.7
UGUCGGAGCAGAGGAUAUUACAUGAGGAUCACCCAUGUGGAAAAACCAAGCUGGAAACAGCAAUGUAAGAAGGCUGCUCCGACA | 487 | 804 | – | –
GCACUGGCAGGAUAUACAUGAGGAUCACCCAUGUGACCCUUGAUGUACUCGCGUACACGUAGAAGGGCCUGUGC | 120 | 571 | – | –
UUUUUAUAAUAGAAGGAGGACUUCAUGAGGAUCACCCAUGUGUUAGUACUUAGGAUAUGUAAUAACAUGAGGAUCACCCAUGUC | – | – | 45.3 | 45.7
